Screening data (PubChem BioAssay)
OX1R antag-1 – blocks the human orexin 1 receptor. O43613. OX1R-expressing cells, FRET antagonist read-out. inhibition, % at 6.6 µM. 1.8% of 330,000 active; in the data active = inhibition mostly above about 38%, no sharp cut-off; inactive = mostly below about 40%
CHO parental Ca – counter-screen: ATP calcium response change in parental CHO cells; parental CHO-K1, ATP-induced calcium, Fluo-8 fluorescence; inhibition, % at 5.6 µM; 0.63% of 330,000 active;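 active = inhibition above that plate's mean sample inhibition plus 3 SD, cut at about 26% in these data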
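Assay system – parental CHO cells · Reagent – ATP stimulus · Detection – intracellular calcium via Fluo-8 no-wash fluorescent dye · Evaluation – percent inhibition of ATP-evoked calcium rise, normalized to controls · Controls – ATP wells versus no-ATP DMSO wells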
TAAR1 antag – human TAAR1 antagonism; AID 624466; inhibition, % at 3 µM; Q96RJ0; 1.5% of 360,000 active; CHO RD-HGA16 TAAR1, Fluo-8 calcium fluorescence, antagonist;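 active = inhibition above a per-plate cutoff, the mean inhibition of test compounds on that plate plus 3 SD, cut at about 49% in these data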
Target sequence (Q96RJ0 whole entry, looked up): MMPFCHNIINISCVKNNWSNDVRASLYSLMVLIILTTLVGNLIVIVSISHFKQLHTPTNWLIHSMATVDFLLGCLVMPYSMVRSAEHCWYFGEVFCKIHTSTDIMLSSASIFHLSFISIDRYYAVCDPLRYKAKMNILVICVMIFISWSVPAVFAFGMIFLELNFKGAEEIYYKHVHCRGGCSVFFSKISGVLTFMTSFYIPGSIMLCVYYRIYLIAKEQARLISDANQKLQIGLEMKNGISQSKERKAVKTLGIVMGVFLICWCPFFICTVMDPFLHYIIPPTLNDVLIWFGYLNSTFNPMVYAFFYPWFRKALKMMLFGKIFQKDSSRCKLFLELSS
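Test system: RD-HGA16 CHO cells with stable hTAAR1 and Gα16 / Probe or stimulus: EC80 β-phenethylamine stimulus / Times: seeding 17-24 h prior, 75-min 37 °C, 30-min RT dye loading / Detection: Fluo-8 calcium-sensitive fluorescence / Read-out basis: % inhibition scaled between DMSO and EC80 PEA controls / Repeats: singlicate, one well per test compound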
OX1R antag-2 – human HCRTR1 antagonism; O43613; inhibition, % at 5 µM; 0.43% of 330,000 active; CHO/OX1R cells, Fluo-8 calcium fluorescence, orexin A;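 active = inhibition above its plate's threshold, mean inhibition of all tested compounds on the plate plus 3 SD, cut at about 37% in these data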
TAAR1 agonist – agonists of human TAAR1; Q96RJ0; CHO RD-HGA16 TAAR1, Fluo-8 calcium fluorescence; vehicle wells 0%, saturating PEA agonist 100%; activation, % at 3 µM; 0.99% of 360,000 active;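 active = activation above the mean activation of all test compounds in the run plus 3 SD, cut at about 38% in these data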
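Assay system: CHO-derived RD-HGA16 cells with stable Gα16 and human TAAR1; timing: 17-24 h seeding, 75 min 37 °C dye, 30 min RT; read-out: % activation from peak over basal fluorescence ratio, DMSO-to-PEA scaled; measured by: kinetic Fluo-8 calcium fluorescence; benchmarks: low control DMSO, high control PEA (EC100); doses: 3 µM single concentration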
GPR7 antagonist – human neuropeptides B/W receptor 1 antagonism | GPR7-expressing cells, fluorescence antagonist assay | inhibition, % at 4.4 µM | P48145 | 1.1% of 290,000 active | AID 1861; in the data active = inhibition above about 16%, passing the limit was not always enough;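 also: cells stimulated with the agonist NPW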
Target sequence (P48145 whole entry, looked up): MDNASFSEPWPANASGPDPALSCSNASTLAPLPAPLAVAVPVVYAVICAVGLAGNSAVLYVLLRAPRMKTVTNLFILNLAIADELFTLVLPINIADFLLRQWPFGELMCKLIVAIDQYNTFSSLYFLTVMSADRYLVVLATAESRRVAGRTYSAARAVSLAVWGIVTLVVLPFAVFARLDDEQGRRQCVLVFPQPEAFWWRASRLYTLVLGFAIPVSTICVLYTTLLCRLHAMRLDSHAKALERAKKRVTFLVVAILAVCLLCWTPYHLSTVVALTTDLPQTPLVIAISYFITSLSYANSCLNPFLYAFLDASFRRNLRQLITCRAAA
Each line names hits and unclear results; the compound was inactive in the other large screens. Hits are enriched below; roughly 4.6% of the tested compounds scored in any of these assays.

Cc1ccn2cc(-c3cccc(NC(=O)C(C)C)c3)nc2c1	none
COc1ccccc1C(=O)Nc1ccc2c3c(cccc13)CC2	OX1R antag-1 61
CCCCCCNS(=O)(=O)c1nc2nc(C)cc(C)n2n1	none
O=C(Nc1ccccc1)c1ccc(-c2ccccc2)s1	TAAR1 agonist 38
CC[C@@H](C)C(NC(=O)OC(C)(C)C)c1cn([C@@H](CCC(=O)OC(C)(C)C)C(=O)N2CCN(C(=O)OC(C)(C)C)CC2)nn1 (stereo not given in full)	none
CC1(C)CC(=O)C2=C(C1)N=C1c3ccccc3C(=O)C1C2c1ccc(Cl)cc1 (stereo not given)	OX1R antag-1 95.6
Cc1cccc(CN2CCN(C(=O)CCc3nnc(C4CCCCC4)o3)CC2)c1	none
CCOC(=O)c1c(CSc2ccccc2)n(C)c2cc(Br)c(OCC(O)CNC(CO)(CO)CO)cc12 (stereo not given)	CHO parental Ca 89.8
c1ccc(Cn2nnnc2C(c2cccnc2)N2CCN(c3ccccc3)CC2)cc1 (stereo not given)	TAAR1 antag 50.6
Cc1cc(=O)[nH]c(SCC(=O)Nc2ccc(F)cc2)c1C#N	none
CCCCCC1C(C(=O)OCC)C(=O)NC1(C(=O)OCC)C(=O)OCC (stereo not given)	none (no result: OX1R antag-1, CHO parental Ca, OX1R antag-2, GPR7 antagonist)
O=C(COC(=O)c1cc([N+](=O)[O-])ccc1N1CCOCC1)Nc1ccc(Cl)cc1	OX1R antag-1 52
O=C(C1COc2ccccc2O1)N1CCCCC1 (stereo not given)	none (no result: GPR7 antagonist)
Cc1cc(=O)oc2c(CN3CCCC3)c(O)ccc12	none
Cc1ccc(NC(=S)NCCN(C2CCCCC2)C2CCCC2)cc1	GPR7 antagonist 31
Cc1nnc(NC(=O)c2sc3ccccc3c2Cl)s1	none
CCOC(=O)c1c(C)[nH]c(C(=O)COC(=O)[C@H](C)N2C(=O)C3CCCCC3C2=O)c1C (stereo not given in full)	TAAR1 antag 56 (no result: OX1R antag-1, CHO parental Ca, OX1R antag-2, GPR7 antagonist)
NC(=O)C1CCN(C2=C(Cl)C(=O)c3ccccc3C2=O)CC1	OX1R antag-1 61.8
COc1ccc(NC(=O)c2oc3ccccc3c2C)c(OC)c1	OX1R antag-1 52.9
O=C(OCC(=O)c1c[nH]c2ccccc12)c1ccc([N+](=O)[O-])s1	OX1R antag-1 50.7
Cc1cc(-n2c(C)cc(C(=O)CSc3ncnc4ccccc34)c2C)no1	OX1R antag-1 47, CHO parental Ca 66, OX1R antag-2 70
CCN1/C(=C/c2ccc3cccc(C)c3[n+]2CC)Sc2ccccc21	CHO parental Ca 66, OX1R antag-2 100, GPR7 antagonist 34
CCCCn1cc(C(=O)c2cc(Br)ccc2O)cc(C#N)c1=O	OX1R antag-2 44
CCOC(=O)c1ccc(Nc2ncnc3ccccc23)cc1	none
CC1(Oc2ccccc2-c2ccn[nH]2)CCN(Cc2ccc(OC(F)(F)F)cc2)C1 (stereo not given)	none (no result: OX1R antag-1, CHO parental Ca, OX1R antag-2, GPR7 antagonist)
NC(=O)c1c(NC(=O)c2ccc(F)cc2Cl)sc2c1CCC2	OX1R antag-1 44
C(=N\NC1=Nc2cccc3cccc1c23)/c1cccnc1	OX1R antag-1 72
CCc1noc(C)c1C(=O)NCCN1C(=O)S/C(=C\c2ccc(OC)cc2)C1=O	OX1R antag-1 58.1 (no result: GPR7 antagonist)
C[C@H]1CN([C@@H](C)CO)C(=O)CCCn2nncc2CO[C@@H]1CN(C)Cc1ccc2cccnc2c1	none (no result: OX1R antag-1, CHO parental Ca, OX1R antag-2, GPR7 antagonist)
COCCNC(=O)c1ccc(-c2ccc(OC)cc2C)c2ccoc12	none (no result: OX1R antag-1, CHO parental Ca, OX1R antag-2, GPR7 antagonist)
O=C(CN1C(=O)c2cccc3cccc(c23)C1=O)NCCCO	OX1R antag-1 57
O=c1[nH]c(/C=C\c2ccc(O)cc2)nc(O)c1[N+](=O)[O-]	OX1R antag-1 46.9
c1ccc(-c2csc3ncnc(NCc4ccccn4)c23)cc1	TAAR1 antag 52.9
CC(C)(C)c1ccccc1OCCOCCNCc1ccccc1	none
COc1cc(-c2cc(NC(C)=O)c3ncc(-c4ccccc4)n3c2)cc(OC)c1OC	TAAR1 antag 49 (no result: OX1R antag-1, CHO parental Ca, OX1R antag-2, GPR7 antagonist)
CCOc1cc(/C=N/Nc2nnc(C)n2N)ccc1O	OX1R antag-1 61
CC(=O)OC1CCC2(C)C(COc3ccc4ccc(=O)oc4c3)C(C)(O)CCC2C1(C)C (stereo not given)	TAAR1 antag 55.6
O=C(Nc1ccccc1)c1cc2ccc3ccccc3c2s1	OX1R antag-1 51
O=C(CC1Oc2ccccc2NC1=O)NCCc1ccccc1 (stereo not given)	TAAR1 agonist 66
O=C(CSc1ncn[nH]1)Nc1cccc(S(=O)(=O)N2CCCCCC2)c1	none
N#C/C(=C/c1ccc(N2CCOCC2)o1)C(=O)Nc1ccccc1	TAAR1 agonist 56 (no result: OX1R antag-1, CHO parental Ca, OX1R antag-2)
CCCc1cc(C(=O)Nc2cc(C)ccc2O)no1	none
Cc1ccc(S(=O)(=O)N2[C@@H](c3ccccc3F)C(C(=O)O)=CC[C@H]2c2ccc3c(c2)OCO3)cc1	OX1R antag-1 47 (no result: GPR7 antagonist)
NC(=O)c1cc2ccccc2o/c1=N\NC(=O)c1ccncc1	OX1R antag-1 68.6
Cc1cc(C=O)c(C)n1-c1ccc(N2CCCCC2)c([N+](=O)[O-])c1	none
CC(C)n1ncc2c(C(=O)Nc3ccccc3SCC(N)=O)cc(C3CC3)nc21	TAAR1 antag 48.8 (no result: OX1R antag-1, CHO parental Ca, OX1R antag-2, GPR7 antagonist)
COc1ccc(N2CCCC2)c(NC(=O)c2ccc(Br)o2)c1	none
O=C(CCN1C(=O)c2cccc3cccc(c23)C1=O)Nc1ccon1	none
Cc1cccc(OCC(=O)Nc2ccc3c(c2)nc2n3CCOC2)c1	none
COc1cccc(C(c2nnnn2CCc2ccccc2)N2CCN(c3ccccc3)CC2)c1OC (stereo not given)	none
O=S1(=O)N[C@@H](Cc2ccccc2)COc2cc(N3CCCCC3)ccc21	none (no result: OX1R antag-1, CHO parental Ca, OX1R antag-2, GPR7 antagonist)
CCOC(=O)C1CCCN(C(=O)c2cc3ccc(OC)cc3[nH]2)C1 (stereo not given)	none (no result: OX1R antag-1, CHO parental Ca, OX1R antag-2)
CN(c1ccccc1)S(=O)(=O)c1ccc(-c2ccccc2)cc1	TAAR1 antag 52
CCOC(=O)c1ccc(NC(=O)C2C3C=CC(C3)C2C(=O)O)cc1 (stereo not given)	none
O=C(NNC(=O)c1ccccc1[N+](=O)[O-])c1cnccn1	none
O=C(NCCc1ccccc1)c1ccc(-n2cnnn2)cc1	GPR7 antagonist 18
COc1ccc(N(Cc2cc3cc(OC)ccc3[nH]c2=O)S(=O)(=O)c2ccc(NC(C)=O)cc2)cc1	TAAR1 antag 57.7
CCOc1c(Cl)cc(C(=O)Nc2ccccc2C(=O)O)cc1Cl	OX1R antag-1 62.9
